Measurements: ChEMBL document CHEMBL1151932, “Antiviral effect of ribonuclease conjugated oligodeoxynucleotides targeting the IRES RNA of the hepatitis C virus” (Bioorg Med Chem Lett, 2009)
Active and inactive are the calls of the source. The rule behind the calls is not given here.

Columns and labels:
Hepatitis C virus [1] = assay: Antiviral activity against HCV infected in human Huh7.5.1 cells at 1000 nM treated through lipofection after 17 hrs of infection by luciferase assay; format: functional, Hepacivirus hominis, Huh-7
In short: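 Huh7.5.1 cells first infected with HCVcc; after 17 h, ODNs transfected by lipid reagent at 10–1000 nM. Triplicate runs; signal normalised to cell number by WST-1 and expressed as percent of non-specific scrambled ODN control.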

[2] = system: Internal ribosome entry site (IRES); assay: Inhibition of HCV IRES RNA fragment-mediated translation in human Huh7.5.1 cells treated through microporation 17 hrs prior to infection for 4 hrs measured after 20 hrs by luciferase reporter gene assay; format: cell-based; conditions: Hepacivirus hominis; Huh-7
Hepatitis C virus [3] = assay: Antiviral activity against HCV in cell-free system at 100 nM; format: functional; conditions: Hepacivirus hominis
Hepatitis C virus [4] = assay: Cytotoxicity against HCV infected in human Huh7.5.1 cells treated through microporation for 17 hrs prior to 4 hr infection period measured after 20 hrs postinfection by luciferase assay; format: organism-based; conditions: hepacivirus hominis, huh-7, 20 h
Hepatitis C virus [5] = assay: Antiviral activity against HCV infected in human Huh7.5.1 cells at 100 nM treated through lipofection after 17 hrs of infection by luciferase assay; format: functional, organism-based; conditions: Hepacivirus hominis, Huh-7
In short: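 Huh7.5.1 cells were infected with reporter HCVcc (FL-J6/JFH-5/C19Rluc2AUbi construct) without trypsinization. After 17 h, cells were transfected with oligodeoxynucleotide using a lipid reagent (10–1000 nM tested). Replication signal was normalized to cell number by WST-1 and expressed as % of a scrambled-sequence non-specific ODN control. Triplicate.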

[6] = system: Internal ribosome entry site (IRES); assay: Inhibition of HCV IRES RNA fragment-mediated translation in human Huh7.5.1 cells treated through microporation 17 hrs prior to infection for 4 hrs measured after 20 hrs by reticulocyte based translation assay; format: cell-based; conditions: Hepacivirus hominis; Huh-7
Hepatitis C virus [7] = assay: Cytotoxicity against HCV infected in human Huh7.5.1 cells treated through microporation for < 17 hrs prior to 4 hrs infection period measured after 20 hrs postinfection by luciferase assay; format: organism-based; conditions: hepacivirus hominis, huh-7, 20 h
Hepatitis C virus [8] = assay: Antiviral activity against HCV infected in human Huh7.5.1 cells assessed as reduction in viral replication treated through microporation 17 hrs prior to infection for 4 hrs measured after 20 hrs by luciferase assay; format: functional, organism-based; conditions: Hepacivirus hominis; Huh-7
In short: (§1)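 Huh7.5.1 cells were microporated with oligodeoxynucleotide (10–1000 nM) and infected with reporter HCVcc (FL-J6/JFH-5/C19Rluc2AUbi construct) about 17 h later. Viral replication was read 20 h after infection, normalized to cell number by WST-1, and expressed as % of a scrambled-sequence non-specific ODN control. Triplicate.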

Hepatitis C virus [9] = assay: Antiviral activity against HCV infected in human Huh7.5.1 cells assessed as reduction in viral replication treated through microporation 17 hrs prior to infection for 4 hrs measured after 20 hrs by luciferase assay relative to control; format: functional, Hepacivirus hominis, Huh-7; parameters: scale not given: the % may be the effect or the level left
In short: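 Huh7.5.1 cells electroporated (microporation) with ODNs at 10–1000 nM, then infected with HCVcc; replication read 20 h after infection. Triplicate runs; signal normalised to cell number by WST-1 and expressed as percent of scrambled-sequence non-specific ODN control.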

Hepatitis C virus [10] = assay: Antiviral activity against HCV infected in human Huh7.5.1 cells assessed as reduction in viral replication at 100 nM treated through microporation 17 hrs prior to infection for 4 hrs measured after 20 hrs by luciferase assay; format: functional, organism-based; conditions: Hepacivirus hominis, Huh-7; in short: as §1
Hepatitis C virus [11] = assay: Antiviral activity against HCV infected in human Huh7.5.1 cells assessed as reduction in viral replication at 1000 nM treated through microporation 17 hrs prior to infection for 4 hrs measured after 20 hrs by luciferase assay; format: functional, organism-based; conditions: Hepacivirus hominis, Huh-7; in short: as §1

Row | SMILES | Activity (Hepatitis C virus [1]) | Activity [2] | Activity (Hepatitis C virus [3]) | Activity (Hepatitis C virus [4]) | Activity (Hepatitis C virus [5]) | Activity [6] | Activity (Hepatitis C virus [7]) | Activity (Hepatitis C virus [8]) | Activity (Hepatitis C virus [9]) | Activity (Hepatitis C virus [10]) | Activity (Hepatitis C virus [11])
1 | Cc1cn([C@@H]2O[C@H](COP(=O)(O)O[C@H]3[C@@H](O)[C@H](n4ccc(N)nc4=O)O[C@@H]3COP(=O)(O)O[C@H]3C(O)[C@H](n4cnc5c(N)ncnc54)O[C@@H]3COP(=O)(O)O[C@H]3[C@@H](O)[C@H](n4ccc(N)nc4=O)O[C@@H]3COP(=O)(O)O[C@H]3[C@@H](O)[C@H](n4cnc5c(N)ncnc54)O[C@@H]3COP(=O)(O)O[C@H]3[C@@H](O)[C@H](n4cnc5c(N)ncnc54)O[C@@H]3COP(=O)(O)O[C@H]3[C@@H](O)[C@H](n4ccc(N)nc4=O)O[C@@H]3COP(=O)(O)O[C@H]3[C@@H](O)[C@H](n4ccc(N)nc4=O)O[C@@H]3COP(=O)(O)O[C@H]3C[C@H](n4ccc(N)nc4=O)O[C@@H]3COP(=O)(O)OCCCNC(=O)C(CCCc3c[nH]cn3)CCCc3c[nH]cn3)[C@@H](OP(=O)(O)OC[C@H]3O[C@@H](n4cnc5c(N)ncnc54)[C@H](O)[C@@H]3OP(=O)(O)OC[C@H]3O[C@@H](n4ccc(N)nc4=O)C(O)[C@@H]3OP(=O)(O)OC[C@H]3O[C@@H](n4cc(C)c(=O)[nH]c4=O)[C@H](O)[C@@H]3OP(=O)(O)OC[C@H]3O[C@@H](n4ccc(N)nc4=O)[C@H](O)[C@@H]3OP(=O)(O)OC[C@H]3O[C@@H](n4cnc5c(=O)[nH]c(N)nc54)[C@H](O)[C@@H]3OP(=O)(O)OC[C@H]3O[C@@H](n4cnc5c(=O)[nH]c(N)nc54)[C@H](O)[C@@H]3OP(=O)(O)OC[C@H]3O[C@@H](n4cnc(N)cc4=O)[C@H](O)[C@@H]3OP(=O)(O)O)[C@H]2O)c(=O)[nH]c1=O (stereo not given in full) | 50% | Active | inactive | Non-toxic | Active | Active | – | – | – | – | –
2 | Cc1cn([C@@H]2O[C@H](COP(=O)(O)O[C@H]3[C@@H](O)[C@H](n4ccc(N)nc4=O)O[C@@H]3COP(=O)(O)O[C@H]3[C@@H](O)[C@H](n4ccc(N)nc4=O)O[C@@H]3COP(=O)(O)O[C@H]3[C@@H](O)[C@H](n4ccc(N)nc4=O)O[C@@H]3COP(=O)(O)O[C@H]3[C@@H](O)[C@H](n4cnc5c(N)ncnc54)O[C@@H]3COP(=O)(O)O[C@H]3[C@@H](O)[C@H](n4cnc5c(N)ncnc54)O[C@@H]3COP(=O)(O)O[C@H]3[C@@H](O)[C@H](n4ccc(N)nc4=O)O[C@@H]3CO)[C@@H](OP(=O)(O)OC[C@H]3O[C@@H](n4cnc5c(N)ncnc54)[C@H](O)[C@@H]3OP(=O)(O)OC[C@H]3O[C@@H](n4cnc5c(=O)[nH]c(N)nc54)[C@H](O)[C@@H]3OP(=O)(O)OC[C@H]3O[C@@H](n4cc(C)c(=O)[nH]c4=O)[C@H](O)[C@@H]3OP(=O)(O)OC[C@H]3O[C@@H](n4cc(C)c(=O)[nH]c4=O)[C@H](O)[C@@H]3OP(=O)(O)OC[C@H]3O[C@@H](n4cc(C)c(=O)[nH]c4=O)[C@H](O)[C@@H]3OP(=O)(O)OC[C@H]3O[C@@H](n4cnc5c(=O)[nH]c(N)nc54)[C@H](O)[C@@H]3OP(=O)(O)OC[C@H]3O[C@@H](n4cc(C)c(=O)[nH]c4=O)[C@H](O)[C@@H]3OP(=O)(O)OC[C@H]3O[C@@H](n4ccc(N)nc4=O)[C@H](O)[C@@H]3O[PH](O)(O)OC[C@H]3O[C@@H](n4cnc5c(N)ncnc54)[C@H](O)[C@@H]3OP(=O)(O)OC[C@H]3O[C@@H](n4cnc5c(N)ncnc54)[C@H](O)[C@@H]3OP(=O)(O)O)[C@H]2O)c(=O)[nH]c1=O | – | – | – | Non-toxic | – | – | – | – | – | – | –
3 | Cc1cn([C@@H]2O[C@H](COP(=O)(O)O[C@H]3[C@@H](O)[C@H](n4ccc(N)nc4=O)O[C@@H]3COP(=O)(O)O[C@H]3[C@@H](O)[C@H](n4cnc5c(N)ncnc54)O[C@@H]3COP(=O)(O)O[C@H]3[C@@H](O)[C@H](n4cc(C)c(=O)[nH]c4=O)O[C@@H]3COP(=O)(O)O[C@H]3[C@@H](O)[C@H](n4ccc(N)nc4=O)O[C@@H]3COP(=O)(O)O[C@@H]3[C@@H](COP(=O)(O)O[C@H]4[C@@H](O)[C@H](n5ccc(N)nc5=O)O[C@@H]4COP(=O)(O)O[C@H]4[C@@H](O)[C@H](n5cnc6c(N)ncnc65)O[C@@H]4COP(=O)(O)O[C@H]4[C@@H](O)[C@H](n5cnc6c(N)ncnc65)O[C@@H]4COP(=O)(O)O[C@H]4[C@@H](O)[C@H](n5ccc(N)nc5=O)O[C@@H]4COP(=O)(O)O[C@H]4[C@@H](O)[C@H](n5ccc(N)nc5=O)O[C@@H]4COP(=O)(O)O[C@H]4[C@@H](O)[C@H](n5ccc(N)nc5=O)O[C@@H]4COP(=O)(O)O[C@H]4C[C@H](n5cnc6c(N)ncnc65)O[C@@H]4COP(=O)(O)O)OC(n4cnc5c(N)ncnc54)[C@@H]3O)[C@@H](OP(=O)(O)OC[C@H]3O[C@@H](n4ccc(N)nc4=O)[C@H](O)[C@@H]3OP(=O)(O)OC[C@H]3O[C@@H](n4cnc5c(=O)[nH]c(N)nc54)[C@H](O)[C@@H]3OP(=O)(O)OC[C@H]3O[C@@H](n4cnc5c(=O)[nH]c(N)nc54)[C@H](O)[C@@H]3OP(=O)(O)OC[C@H]3O[C@@H](n4ccc(N)nc4=O)[C@H](O)[C@@H]3OP(=O)(O)O)[C@H]2O)c(=O)[nH]c1=O (stereo not given in full) | 50% | – | – | Non-toxic | Active | – | Toxic | Dose-dependent effect | 50% | Active | –
4 | Cc1cn([C@@H]2O[C@H](COP(=O)(O)O[C@H]3[C@@H](O)[C@H](n4ccc(N)nc4=O)O[C@@H]3COP(=O)(O)O[C@H]3[C@@H](O)[C@H](n4cnc5c(N)ncnc54)O[C@@H]3COP(=O)(O)O[C@H]3[C@@H](O)[C@H](n4cc(C)c(=O)[nH]c4=O)O[C@@H]3COP(=O)(O)O[C@H]3[C@@H](O)[C@H](n4ccc(N)nc4=O)O[C@@H]3COP(=O)(O)O[C@H]3[C@@H](O)[C@H](n4cnc5c(N)ncnc54)O[C@@H]3COP(=O)(O)O[C@H]3[C@@H](O)[C@H](n4ccc(N)nc4=O)O[C@@H]3COP(=O)(O)O[C@H]3[C@@H](O)[C@H](n4cnc5c(N)ncnc54)O[C@@H]3COP(=O)(O)O[C@H]3[C@@H](O)[C@H](n4cnc5c(N)ncnc54)O[C@@H]3COP(=O)(O)O[C@H]3[C@@H](O)[C@H](n4ccc(N)nc4=O)O[C@@H]3COP(=O)(O)O[C@H]3[C@@H](O)[C@H](n4ccc(N)nc4=O)O[C@@H]3COP(=O)(O)O[C@H]3[C@@H](O)[C@H](n4ccc(N)nc4=O)O[C@@H]3COP(=O)(O)O[C@H]3[C@@H](O)[C@H](n4cnc5c(N)ncnc54)O[C@@H]3CO)[C@@H](OP(=O)(O)OC[C@H]3O[C@@H](n4ccc(N)nc4=O)[C@H](O)[C@@H]3OP(=O)(O)OC[C@H]3O[C@@H](n4cnc5c(=O)[nH]c(N)nc54)[C@H](O)[C@@H]3OP(=O)(O)OC[C@H]3O[C@@H](n4cnc5c(=O)[nH]c(N)nc54)[C@H](O)[C@@H]3OP(=O)(O)OC[C@H]3O[C@@H](n4cnc(N)cc4=O)C[C@@H]3OP(=O)(O)OCCCNC(=O)CCc3c[nH]cn3)[C@H]2O)c(=O)[nH]c1=O | 50% | – | – | Non-toxic | Active | – | Toxic | Dose-dependent effect | 50% | Active | inactive
5 | Cc1cn([C@@H]2O[C@H](COP(=O)(O)O[C@H]3[C@@H](O)[C@H](n4ccc(N)nc4=O)O[C@@H]3COP(=O)(O)O[C@H]3[C@@H](O)[C@H](n4cnc5c(N)ncnc54)O[C@@H]3COP(=O)(O)O[C@H]3[C@@H](O)[C@H](n4cc(C)c(=O)[nH]c4=O)O[C@@H]3COP(=O)(O)O[C@H]3[C@@H](O)[C@H](n4ccc(N)nc4=O)O[C@@H]3COP(=O)(O)O[C@@H]3[C@@H](COP(=O)(O)O[C@H]4[C@@H](O)[C@H](n5ccc(N)nc5=O)O[C@@H]4COP(=O)(O)O[C@H]4[C@@H](O)[C@H](n5cnc6c(N)ncnc65)O[C@@H]4COP(=O)(O)O[C@H]4[C@@H](O)[C@H](n5cnc6c(N)ncnc65)O[C@@H]4COP(=O)(O)O[C@H]4[C@@H](O)[C@H](n5ccc(N)nc5=O)O[C@@H]4COP(=O)(O)O[C@H]4[C@@H](O)[C@H](n5ccc(N)nc5=O)O[C@@H]4COP(=O)(O)O[C@H]4[C@@H](O)[C@H](n5ccc(N)nc5=O)O[C@@H]4COP(=O)(O)O[C@H]4C[C@H](n5cnc6c(N)ncnc65)O[C@@H]4COP(=O)(O)OCCCNC(=O)CCc4c[nH]cn4)OC(n4cnc5c(N)ncnc54)[C@@H]3O)[C@@H](OP(=O)(O)OC[C@H]3O[C@@H](n4ccc(N)nc4=O)[C@H](O)[C@@H]3OP(=O)(O)OC[C@H]3O[C@@H](n4cnc5c(=O)[nH]c(N)nc54)[C@H](O)[C@@H]3OP(=O)(O)OC[C@H]3O[C@@H](n4cnc5c(=O)[nH]c(N)nc54)[C@H](O)[C@@H]3OP(=O)(O)OC[C@H]3O[C@@H](n4ccc(N)nc4=O)[C@H](O)[C@@H]3OP(=O)(O)O)[C@H]2O)c(=O)[nH]c1=O (stereo not given in full) | 50% | – | – | Non-toxic | Active | – | Toxic | Dose-dependent effect | 50% | Active | inactive
